Assay results gathered from unrelated publications.
Compare with care: the assays were run in different laboratories.
Effect on: cell growth or viability

Cc1nc2ccc(Cl)cn2c1C(=O)N1CCN(Cc2cn(-c3cccc(Cl)c3)nn2)CC1 — CC50 (HeLa; resazurin): > 100 µM
CCOP(=O)(OCC)[C@@H]1C[C@H](n2cc(C(=O)OC)nn2)ON1C (relative stereo) — CC50 (HEL; 72 h): > 100 µM
Cc1nc2ccc(Cl)cn2c1C(=O)N1CCN(Cc2cn(-c3ccccc3)nn2)CC1 — CC50 (HeLa; resazurin): > 100 µM
COC(=O)c1cc(N)cc(NS(=O)(=O)c2ccc(OC)cc2)c1 — IC50 (HeLa; XTT; 72 h): 20 µM
CCOP(=O)(OCC)[C@@H]1C[C@@H](n2cc(-c3ccccn3)nn2)ON1C (racemic) — CC50 (HeLa; 72 h): > 250 µM
COc1ccc(S(=O)(=O)Nc2cc(OC)c(NC(=O)CCl)cc2OC)cc1 — IC50 (HeLa; XTT; 72 h): 2.4 µM
Nc1nc2c(ncn2COCCO)c(=O)[nH]1 — CC50 (HEL; 72 h): > 440 µM
CCOP(=O)(OCC)[C@@H]1C[C@@H](n2cc(-c3nccn3C)nn2)ON1C — CC50 (HEL; 72 h): > 100 µM
C=CC1=C(C)c2cc3[nH]c(cc4nc(cc5[nH]c(cc1n2)c(C)c5CCC(=O)O)C(CCC(=O)O)=C4C)c(C)c3C=C — IC50 (RPE-1; resazurin; 4 h; dark): > 100 µM
COc1ccc(NS(=O)(=O)c2ccc(N(C)C=O)cc2)cn1 — IC50 (HeLa; XTT; 72 h): > 100 µM
COc1ccc(-n2cc(CN3CCN(C(=O)c4c(C)nc5ccc(Cl)cn45)CC3)nn2)c([N+](=O)[O-])c1 — CC50 (HeLa; resazurin): > 100 µM
COc1cc(N)c(NS(=O)(=O)c2ccc(N(C)C)cc2)cc1OC — IC50 (HeLa; XTT; 72 h): > 100 µM
COc1ccc(-n2cc(CN3CCN(C(=O)c4c(C)nc5cc(C)ccn45)CC3)nn2)c([N+](=O)[O-])c1 — CC50 (HeLa; resazurin): > 100 µM
